Assay results: PMC5846678 (Bioorganic & medicinal chemistry letters, 2017)

Key:
[1] = pharmacokinetic analysis, DIPG mice models; cited from earlier work
IGF1R/IR [2] = experiment: microPET imaging in rats; type: in vivo, Sprague-Dawley rats; settings: time frames 1-10 min and 81-90 min, tail vein injection
Method in brief: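 Anaesthetised male Sprague-Dawley rats (N = 2) were imaged on an Inveon microPET after tail-vein injection of 0.2 ± 0.05 mCi 18F-labelled test compound in 5% ethanol/normal saline, with acquisition starting at injection. A 68Ge transmission scan provided attenuation correction. List-mode data were collected for 90 min, Fourier-rebinned, reconstructed by filtered back-projection and expressed as nCi/cc. Coronal images were summed 0–10 and 81–90 min. ROI time-activity curves covered heart, muscles and brain.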

IGF1R/IR [3] = experiment: microPET imaging in mice; type: in vivo, C57BL/6 mice
Method in brief: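 Male C57BL/6 mice (N = 2) under anaesthesia on an Inveon microPET. The 18F-labelled test compound was formulated in 5% ethanol/normal saline and sterile-filtered. 0.2 ± 0.05 mCi was given via tail vein at the start of acquisition. A 68Ge transmission scan was used for attenuation correction. List-mode data were collected for 60 min, Fourier-rebinned, reconstructed by filtered back-projection and expressed as nCi/cc. Images were summed 0–10 and 0–60 min. ROI time-activity curves were drawn for brain, heart, muscle and thalamus.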

IGF1R/IR [4] = experiment: biodistribution in rats 120 min post injection; type: in vivo, Sprague-Dawley rats
IGF1R = settings: autoradiography; cited from earlier work

Row | radioligand accumulation in brain (IGF1R/IR [2]) | brain activity of the radiotracer (IGF1R/IR [3]; microPET) | uptake in heart (IGF1R/IR [3]; microPET) | uptake in muscles (IGF1R/IR [3]; microPET) | time of peak brain level of activity post-injection (IGF1R/IR [3]; microPET time activity curves) | binding in lung (IGF1R/IR [4]) | binding in spleen (IGF1R/IR [4]) | binding in stomach (IGF1R/IR [4]) | bone uptake ([18F]defluorination) (IGF1R/IR [4]) | radioactivity in brain (IGF1R/IR [4]) | uptake in heart (IGF1R/IR [4]) | uptake in large intestine (IGF1R/IR [4]) | uptake in liver (IGF1R/IR [4]) | uptake in pancreas (IGF1R/IR [4]) | uptake in small intestine (IGF1R/IR [4]) | Compound | concentration in tumor tissue [1] | binding in grade IV glioblastoma (GBM) in comparison to control brain tissues (IGF1R) [times]
1 |  |  |  |  |  |  |  |  |  |  |  |  |  |  |  | C[C@@]1(C(=O)Nc2ccc(F)nc2)CCCN1c1nc(Nc2cc(C3CC3)n[nH]2)c2cccn2n1 [BMS-754807] | low concentration | 
2 | negligible | no noticeable brain activity | High uptake | High uptake | less than 1 min | negligible binding | negligible binding | low binding | no bone uptake | low levels of radioactivity | significant uptake | moderate uptake | moderate uptake | significant uptake | unusually higher uptake | C[C@@]1(C(=O)Nc2ccc([18F])nc2)CCCN1c1nc(Nc2cc(C3CC3)[nH]n2)c2cccn2n1 [[^18F]BMS-754807] |  | 5.25
